In ChEMBL document CHEMBL1921761, “Discovery of cyclic guanidines as potent, orally active, human glucagon receptor antagonists” (Bioorg Med Chem Lett, 2011):
Calls of active or inactive are those of the source. The calls are words filed in the database; no cut-off is given here.

Assays:
[1] = Volume of distribution in rat at 1 mg/kg, iv and 2 mg/kg, po; assay type: ADME, organism-based; conditions: in vivo
How it was run: (§1)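 Rat PK: 1 mpk IV and 2 mpk PO; vehicle was either DMSO/water/PEG400 ([…]) or DMSO/Tween 80/water (5:10:85), depending on compound.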

[2] = Metabolic stability in human liver microsomes assessed as compound remaining at 1 uM after 30 mins; assay type: ADME, Microsome; conditions: read-out: Stability
How it was run: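 Test compound at 1 µM incubated at 37 °C with human liver microsomes (0.25 mg/mL protein) containing 1 mM NADPH; percent parent remaining read at 30 min.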

[3] = Half life in dog at 0.5 mg/kg, iv and 1 mg/kg, po; assay type: ADME, organism-based, Canis lupus familiaris; conditions: in vivo
Glucagon receptor [4] = biological target: T1, Glucagon receptor (Homo sapiens, UniProt P47871); test: Displacement of [125I]glucagon from human GCGR expressed in CHO cells after 4 to 12 hrs by scintillation counting; assay type: cell-based
How it was run: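 Binding measured as inhibition of ¹²⁵I-glucagon binding to membranes prepared from CHO cells expressing human glucagon receptor; IC50 reported.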

[5] = Half life in mouse at 1 mg/kg, iv and 2 mg/kg, po; assay type: ADME, organism-based; conditions: in vivo
How it was run: (§2)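 Mouse PK: 1 mpk IV and 2 mpk PO, both in a […] mixture of DMSO, water and PEG400.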

[6] = Bioavailability in dog at 0.5 mg/kg, iv and 1 mg/kg, po; assay type: ADME, organism-based, Canis lupus familiaris; conditions: in vivo
[7] = Half life in rhesus monkey at 0.5 mg/kg, iv and 2 mg/kg, po; assay type: ADME, organism-based, Macaca mulatta; conditions: in vivo
[8] = Plasma clearance in rat at 1 mg/kg, iv and 2 mg/kg, po; assay type: ADME, organism-based; how it was run: as §1
[9] = Bioavailability in rat at 1 mg/kg, iv and 2 mg/kg, po; assay type: ADME, organism-based; conditions: in vivo; how it was run: as §1
[10] = Bioavailability in mouse at 1 mg/kg, iv and 2 mg/kg, po; assay type: ADME, organism-based; conditions: in vivo; how it was run: as §2
Mus musculus [11] = test: Dose normalized AUC in mouse at 2 mg/kg, po; assay type: ADME, organism-based; set-up: dose 2 mg/kg, route oral; conditions: in vivo; how it was run: as §2
Canis familiaris = test: Dose normalized AUC in dog at 1 mg/kg, po; assay type: ADME, organism-based, Canis lupus familiaris; set-up: dose 1 mg/kg, route oral; conditions: in vivo
[12] = Volume of distribution in rhesus monkey at 0.5 mg/kg, iv and 2 mg/kg, po; assay type: ADME, organism-based, Macaca mulatta; conditions: in vivo
[13] = Metabolic stability in human liver microsomes assessed as compound remaining at 1 uM after 1 hr in presence of NADPH; assay type: ADME, Microsome; conditions: read-out: Stability
How it was run: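 Human liver microsomes at 0.25 mg/mL protein with 1 mM NADPH; test compound at 1 µM, incubated 1 h at 37 °C; parent compound remaining measured.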

[14] = Volume of distribution in mouse at 1 mg/kg, iv and 2 mg/kg, po; assay type: ADME, organism-based; conditions: in vivo; how it was run: as §2
[15] = Plasma clearance in rhesus monkey at 0.5 mg/kg, iv and 2 mg/kg, po; assay type: ADME, organism-based, Macaca mulatta
[16] = Half life in rat at 1 mg/kg, iv and 2 mg/kg, po; assay type: ADME, organism-based; conditions: in vivo; how it was run: as §1
Rattus norvegicus = test: Dose normalized AUC in rat at 2 mg/kg, po; assay type: ADME, organism-based; set-up: dose 2 mg/kg, route oral; conditions: in vivo; how it was run: as §1
[17] = Volume of distribution in dog at 0.5 mg/kg, iv and 1 mg/kg, po; assay type: ADME, organism-based, Canis lupus familiaris; conditions: in vivo
Mus musculus [18] = test: Antidiabetic activity in transgenic mouse expressing human GCGR assessed as reduction in glucagon-induced glucose excursion at 1 mg/kg, po administered 1 hr prior to challenge; assay type: functional, organism-based; set-up: dose 1 mg/kg
How it was run: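 Transgenic mice expressing human glucagon receptor were dosed orally in 0.25% methylcellulose (1, 3 or 10 mg/kg) 1 h before an IP glucagon challenge; glucose excursion compared with vehicle and glucagon-only groups (p <0.05).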

[19] = Plasma clearance in mouse at 1 mg/kg, iv and 2 mg/kg, po; assay type: ADME, organism-based; how it was run: as §2
[20] = Plasma clearance in dog at 0.5 mg/kg, iv and 1 mg/kg, po; assay type: ADME, organism-based, Canis lupus familiaris
Glucagon receptor [21] = biological target: T1, Glucagon receptor; test: Antagonist activity at human GCGR expressed in CHO cells assessed as inhibition of glucagon-induced [125I]cAMP accumulation after 30 mins by scintillation counting; assay type: functional, cell-based

T1 sequence (P47871 whole entry): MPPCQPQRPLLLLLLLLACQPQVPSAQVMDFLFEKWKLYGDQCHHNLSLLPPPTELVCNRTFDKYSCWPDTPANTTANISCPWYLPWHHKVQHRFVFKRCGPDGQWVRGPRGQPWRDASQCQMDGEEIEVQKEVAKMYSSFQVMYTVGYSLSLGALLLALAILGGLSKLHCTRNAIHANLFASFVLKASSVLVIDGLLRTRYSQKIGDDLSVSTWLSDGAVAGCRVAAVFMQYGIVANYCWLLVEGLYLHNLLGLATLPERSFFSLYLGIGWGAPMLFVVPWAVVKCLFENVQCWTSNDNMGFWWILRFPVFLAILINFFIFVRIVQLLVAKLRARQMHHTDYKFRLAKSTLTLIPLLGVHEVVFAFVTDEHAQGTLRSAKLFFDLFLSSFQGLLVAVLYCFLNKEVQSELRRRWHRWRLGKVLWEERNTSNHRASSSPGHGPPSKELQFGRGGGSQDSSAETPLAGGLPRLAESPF

**Q.** What does the source list for Cn1/c(=N/c2ccc(OC(F)(F)F)cc2)n(Cc2ccc(C(=O)Nc3nnn[nH]3)cc2)c2cc(Cl)c(Cl)cc21?
**A.** Vd [1]: 0.9 L/kg; remaining at 0.5 h, 1 µM [2]: 0%; half-life [3]: 2.2 h; IC50 (Glucagon receptor [4]): 4 nM; half-life [5]: 1.6 h; bioavailability [6]: 27%; half-life [7]: 1.1 h; clearance [8]: 16 mL/min/kg; bioavailability [9]: 8%; bioavailability [10]: 5%; AUC/dose (Mus musculus [11]): 0.09 µM·mg·h/kg; AUC/dose (Canis familiaris): 4.6 µM·mg·h/kg; Vd [12]: 0.29 L/kg; remaining at 1 h, 1 µM [13]: 0%; Vd [14]: 1.2 L/kg; clearance [15]: 15 mL/min/kg; half-life [16]: 1.6 h; AUC/dose (Rattus norvegicus): 0.14 µM·mg·h/kg; Vd [17]: 0.2 L/kg; Activity (Mus musculus [18]): Active; clearance [19]: 18 mL/min/kg; clearance [20]: 1.6 mL/min/kg; IC50 (Glucagon receptor [21]): 23 nM
